Data taken from ChEMBL document CHEMBL4152223 (Eur J Med Chem, 2018).
In brackets after ≈: the same amount, converted by molar mass. Activity calls are given as the source filed them. The calls are words filed in the database; no cut-off is given here.

How the values were obtained:
[1] = test system: Mycobacterium tuberculosis; experiment: Antimycobacterial activity against Mycobacterium tuberculosis H37Rv after 14 days; assay type: functional; details: 336 h
[2] = Selectivity index, ratio of IC50 for human HepG2 cells to MIC for Mycobacterium kansasii 6509/96; assay type: toxicity; details: read-out: Selectivity Index
Summary of the method: (§1)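 SI is calculated as HepG2 IC50 divided by MIC. HepG2 cells (passage 2-4) were grown in EMEM with 10% FBS, L-glutamine and non-essential amino acids. Compounds in DMSO were tested in triplicate at eight concentrations, and viability was read by MTS tetrazolium reduction. IC50 is the concentration reducing viability to 50% of control. 10% DMSO served as the 0% viability control.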

[3] = Selectivity index, ratio of IC50 for human HepG2 cells to MIC for Mycobacterium tuberculosis H37Rv after 14 days; assay type: toxicity; details: read-out: Selectivity Index; summary of the method: as §1
[4] = test system: Mycobacterium avium; experiment: Antimycobacterial activity against INH/RIF/OFX resistant Mycobacterium avium 330/88 after 14 days; assay type: functional; details: 330/88, 336 h
[5] = test system: Mycobacterium kansasii; experiment: Antimycobacterial activity against Mycobacterium kansasii 6509/96 after 21 days; assay type: functional; details: 6509/96, 504 h
[6] = test system: Mycobacterium kansasii; experiment: Antimycobacterial activity against Mycobacterium kansasii 6509/96 after 7 days; assay type: functional; details: 6509/96, 168 h
[7] = test system: Mycobacterium kansasii; experiment: Antimycobacterial activity against Mycobacterium kansasii 235/80 after 21 days; assay type: functional; details: 235/80, 504 h
[8] = test system: HepG2; experiment: Cytotoxicity against human HepG2 cells assessed as reduction in cell viability by MTS assay; assay type: cell-based
Summary of the method: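 HepG2 human hepatocellular carcinoma cells (passage 2-4) were cultured in Eagle's MEM with 10% FBS, 1% L-glutamine and non-essential amino acids. Compounds were dissolved in DMSO and tested in triplicate at eight concentrations. Viability was read by colorimetric MTS tetrazolium reduction. Controls were 100% viability and 0% viability (10% DMSO). IC50 is the concentration reducing viability to 50% of control.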

[9] = test system: Mycobacterium kansasii; experiment: Antimycobacterial activity against Mycobacterium kansasii 235/80 after 14 days; assay type: functional; details: 235/80, 336 h
[10] = test system: Mycobacterium avium; experiment: Antimycobacterial activity against INH/RIF/OFX resistant Mycobacterium avium 330/88 after 21 days; assay type: functional; details: 330/88, 504 h
[11] = test system: Mycobacterium kansasii; experiment: Antimycobacterial activity against Mycobacterium kansasii 235/80 after 7 days; assay type: functional; details: 235/80, 168 h
[12] = test system: Mycobacterium kansasii; experiment: Antimycobacterial activity against Mycobacterium kansasii 6509/96 after 14 days; assay type: functional; details: 6509/96, 336 h
[13] = Selectivity index, ratio of IC50 for human HepG2 cells to MIC for Mycobacterium kansasii 235/80; assay type: toxicity; details: read-out: Selectivity Index; summary of the method: as §1
[14] = test system: Mycobacterium tuberculosis; experiment: Antimycobacterial activity against Mycobacterium tuberculosis H37Rv after 21 days; assay type: functional; details: 504 h
[15] = molecular target: T1, Enoyl-[acyl-carrier-protein] reductase [NADH] (Mycobacterium tuberculosis) (UniProt P9WGR1); experiment: Inhibition of Mycobacterium tuberculosis H37Rv InhA assessed as reduction of methyl esters of fatty acid synthesis at 4 to 8 uM preincubated for 24 hrs followed by [14C]acetate addition and measured after 24 hrs by TLC analysis
T1 sequence (whole entry): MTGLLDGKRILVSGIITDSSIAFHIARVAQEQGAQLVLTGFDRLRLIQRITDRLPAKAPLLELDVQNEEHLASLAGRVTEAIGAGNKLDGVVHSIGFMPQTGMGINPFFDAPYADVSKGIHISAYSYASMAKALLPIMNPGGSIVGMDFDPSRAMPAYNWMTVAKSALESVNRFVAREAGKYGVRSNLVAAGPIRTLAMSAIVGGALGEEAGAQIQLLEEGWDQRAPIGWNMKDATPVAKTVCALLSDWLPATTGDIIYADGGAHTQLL

[16] = molecular target: T1, Enoyl-[acyl-carrier-protein] reductase [NADH] (Mycobacterium tuberculosis); experiment: Inhibition of Mycobacterium tuberculosis H37Rv InhA assessed as reduction of trehalose dimycolate synthesis at 4 to 8 uM preincubated for 24 hrs followed by [14C]acetate addition and measured after 24 hrs by TLC analysis
[17] = molecular target: T1, Enoyl-[acyl-carrier-protein] reductase [NADH] (Mycobacterium tuberculosis); experiment: Inhibition of Mycobacterium tuberculosis H37Rv InhA assessed as reduction of alpha mycolic acid synthesis at 4 to 8 uM preincubated for 24 hrs followed by [14C]acetate addition and measured after 24 hrs by TLC analysis
[18] = molecular target: T1, Enoyl-[acyl-carrier-protein] reductase [NADH] (Mycobacterium tuberculosis); experiment: Inhibition of Mycobacterium tuberculosis H37Rv InhA assessed as reduction of methoxy and keto mycolic acid synthesis at 4 to 8 uM preincubated for 24 hrs followed by [14C]acetate addition and measured after 24 hrs by TLC analysis
[19] = test system: Mycobacterium tuberculosis; experiment: Antimycobacterial activity against Mycobacterium tuberculosis H37Rv after 25 days by drop dilution method; assay type: functional, organism-based
[20] = molecular target: T1, Enoyl-[acyl-carrier-protein] reductase [NADH] (Mycobacterium tuberculosis); experiment: Inhibition of Mycobacterium tuberculosis H37Rv InhA assessed as reduction of trehalose monomycolate synthesis at 4 to 8 uM preincubated for 24 hrs followed by [14C]acetate addition and measured after 24 hrs by TLC analysis
[21] = molecular target: T1, Enoyl-[acyl-carrier-protein] reductase [NADH] (Mycobacterium tuberculosis); experiment: Inhibition of Mycobacterium tuberculosis H37Rv InhA assessed as reduction of phosphatidylethanolamine synthesis at 4 to 8 uM preincubated for 24 hrs followed by [14C]acetate addition and measured after 24 hrs by TLC analysis
[22] = molecular target: T1, Enoyl-[acyl-carrier-protein] reductase [NADH] (Mycobacterium tuberculosis); experiment: Inhibition of Mycobacterium tuberculosis H37Rv InhA assessed as reduction of cardiolipin synthesis at 4 to 8 uM preincubated for 24 hrs followed by [14C]acetate addition and measured after 24 hrs by TLC analysis
[23] = test system: Mycobacterium tuberculosis; experiment: Antimycobacterial activity against Mycobacterium tuberculosis H37Rv over producing InhA after 25 days by drop dilution method; assay type: functional, organism-based
[24] = molecular target: T1, Enoyl-[acyl-carrier-protein] reductase [NADH] (Mycobacterium tuberculosis); experiment: Inhibition of Mycobacterium tuberculosis H37Rv InhA assessed as reduction of methoxy and keto mycolic acid synthesis at 40 uM preincubated for 1 hr followed by [14C]glucose addition and measured after 24 hrs by TLC analysis
[25] = molecular target: T1, Enoyl-[acyl-carrier-protein] reductase [NADH] (Mycobacterium tuberculosis); experiment: Inhibition of Mycobacterium tuberculosis H37Rv InhA assessed as reduction of trehalose monomycolate synthesis at 40 uM preincubated for 1 hr followed by [14C]glucose addition and measured after 24 hrs by TLC analysis
[26] = molecular target: T1, Enoyl-[acyl-carrier-protein] reductase [NADH] (Mycobacterium tuberculosis); experiment: Inhibition of Mycobacterium tuberculosis H37Rv InhA assessed as reduction of alpha mycolic acid synthesis at 40 uM preincubated for 1 hr followed by [14C]glucose addition and measured after 24 hrs by TLC analysis
[27] = test system: Mycobacterium tuberculosis; experiment: Effect on short chain fatty acid acid synthesis in Mycobacterium tuberculosis H37Rv at 40 uM preincubated for 1 hr followed by [14C]glucose addition and measured after 24 hrs by TLC analysis; assay type: functional, organism-based
[28] = molecular target: T1, Enoyl-[acyl-carrier-protein] reductase [NADH] (Mycobacterium tuberculosis); experiment: Inhibition of Mycobacterium tuberculosis H37Rv InhA assessed as reduction of trehalose dimycolate synthesis at 40 uM preincubated for 1 hr followed by [14C]glucose addition and measured after 24 hrs by TLC analysis
[29] = molecular target: T1, Enoyl-[acyl-carrier-protein] reductase [NADH] (Mycobacterium tuberculosis); experiment: Inhibition of Mycobacterium tuberculosis H37Rv InhA assessed as reduction of phosphatidylethanolamine synthesis at 40 uM preincubated for 1 hr followed by [14C]glucose addition and measured after 24 hrs by TLC analysis
[30] = molecular target: T1, Enoyl-[acyl-carrier-protein] reductase [NADH] (Mycobacterium tuberculosis); experiment: Inhibition of Mycobacterium tuberculosis H37Rv InhA assessed as reduction of cardiolipin synthesis at 40 uM preincubated for 1 hr followed by [14C]glucose addition and measured after 24 hrs by TLC analysis
[31] = molecular target: T1, Enoyl-[acyl-carrier-protein] reductase [NADH] (Mycobacterium tuberculosis); experiment: Inhibition of Mycobacterium tuberculosis H37Rv InhA assessed as reduction of methyl esters of fatty acid synthesis at 40 uM preincubated for 1 hr followed by [14C]glucose addition and measured after 24 hrs by TLC analysis
[32] = molecular target: T1, Enoyl-[acyl-carrier-protein] reductase [NADH] (Mycobacterium tuberculosis); experiment: Inhibition of Mycobacterium tuberculosis H37Rv InhA assessed as reduction of trehalose dimycolate synthesis at 36.5 uM preincubated for 1 hr followed by [14C]glucose addition and measured after 24 hrs by TLC analysis
[33] = molecular target: T1, Enoyl-[acyl-carrier-protein] reductase [NADH] (Mycobacterium tuberculosis); experiment: Inhibition of Mycobacterium tuberculosis H37Rv InhA assessed as reduction of trehalose monomycolate synthesis at 36.5 uM preincubated for 1 hr followed by [14C]glucose addition and measured after 24 hrs by TLC analysis

Compound | MIC [1] | selectivity ratio [2] | selectivity ratio at 336 h [3] | MIC [4] | MIC [5] | MIC [6] | MIC [7] | IC50 [8] | MIC [9] | MIC [10] | MIC [11] | MIC [12] | selectivity ratio [13] | MIC [14] | Activity [19] | Activity [23] | also measured
CCCCCNC(=O)NNC(=O)c1ccncc1 | 8 µM (≈ 2 µg/mL) | > 32 | > 500 | > 1000 µM | 125 µM (≈ 31.3 µg/mL) | 125 µM (≈ 31.3 µg/mL) | 125 µM (≈ 31.3 µg/mL) | > 4 mM | 125 µM (≈ 31.3 µg/mL) | > 1000 µM | 62.5 µM (≈ 15.6 µg/mL) | 125 µM (≈ 31.3 µg/mL) | > 32 | 8 µM (≈ 2 µg/mL) | – | – | –
CCCCCCCCCCCCNc1nnc(-c2ccncc2)o1 | 4 µM (≈ 1.32 µg/mL) | – | > 6.25 | 8 µM (≈ 2.64 µg/mL) | 125 µM (≈ 41.3 µg/mL) | 125 µM (≈ 41.3 µg/mL) | 125 µM (≈ 41.3 µg/mL) | > 0.05 mM | 125 µM (≈ 41.3 µg/mL) | 16 µM (≈ 5.29 µg/mL) | 125 µM (≈ 41.3 µg/mL) | 125 µM (≈ 41.3 µg/mL) | – | 8 µM (≈ 2.64 µg/mL) | Active | Active | inhibition [15]: inactive; inhibition [16]: inactive; inhibition [17]: inactive; inhibition [18]: inactive; inhibition [20]: inactive; inhibition [21]: inactive; inhibition [22]: inactive
CNC(=O)NNC(=O)c1ccncc1 | 0.5 µM (≈ 0.0971 µg/mL) | – | > 5000 | > 1000 µM | 1000 µM (≈ 194 µg/mL) | 500 µM (≈ 97.1 µg/mL) | > 1000 µM | > 5 mM | > 1000 µM | > 1000 µM | 1000 µM (≈ 194 µg/mL) | 500 µM (≈ 97.1 µg/mL) | – | 1 µM (≈ 0.194 µg/mL) | inactive | inactive | inhibition [24]: Active; inhibition [25]: Active; inhibition [26]: Active; Activity [27]: inactive; inhibition [28]: Active; inhibition [29]: Active; inhibition [30]: Active; inhibition [31]: Active
CCNC(=O)NNC(=O)c1ccncc1 | 1 µM (≈ 0.208 µg/mL) | > 64 | > 2000 | 1000 µM (≈ 208 µg/mL) | 62.5 µM (≈ 13 µg/mL) | 32 µM (≈ 6.66 µg/mL) | 62.5 µM (≈ 13 µg/mL) | > 4 mM | 62.5 µM (≈ 13 µg/mL) | > 1000 µM | 32 µM (≈ 6.66 µg/mL) | 62.5 µM (≈ 13 µg/mL) | > 64 | 2 µM (≈ 0.416 µg/mL) | – | – | –
CCCNC(=O)NNC(=O)c1ccncc1 | 1 µM (≈ 0.222 µg/mL) | > 312 | > 5000 | 250 µM (≈ 55.6 µg/mL) | 8 µM (≈ 1.78 µg/mL) | 4 µM (≈ 0.889 µg/mL) | 16 µM (≈ 3.56 µg/mL) | > 5 mM | 8 µM (≈ 1.78 µg/mL) | 500 µM (≈ 111 µg/mL) | 4 µM (≈ 0.889 µg/mL) | 8 µM (≈ 1.78 µg/mL) | > 312 | 1 µM (≈ 0.222 µg/mL) | – | – | –
NNC(=O)c1ccncc1 [ISONIAZID] | 0.5 µM (≈ 0.0686 µg/mL) | > 625 | > 5000 | > 250 µM | 8 µM (≈ 1.1 µg/mL) | 8 µM (≈ 1.1 µg/mL) | > 250 µM | > 5 mM | > 250 µM | > 250 µM | > 250 µM | 8 µM (≈ 1.1 µg/mL) | > 625 | 1 µM (≈ 0.137 µg/mL) | – | – | inhibition [32]: Active; inhibition [33]: Active
